“Also recorded” adds a separate entry of the source.
Legend:
[1] = ABTS radical scavenging assay; format: biochemical; conditions: concentration to scavenge 50% of radicals, mean ± SD; for IC50: read-out: ABTS IC50
Summary of the method: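 ABTS radical cation generated by reacting ABTS with potassium persulfate, then diluted to an absorbance of about 0.700 at 732 nm. Test compound at several concentrations was mixed with the ABTS⁺ solution and the fall in absorbance recorded. Percent scavenging was calculated against a solvent control, with ascorbic acid as reference antioxidant. Three independent experiments in triplicate, mean ± SD.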

Hemolysis assay = format: cell-based, human; conditions: human, washed human red blood cells, Hemolysis (%), 30 min, 37 °C
Summary of the method: (§1)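 Donor blood was collected in EDTA. RBCs were pelleted at 500 × g for 10 min, washed three times in PBS and resuspended in PBS. Cells were exposed to test compound at 10–300 µg/mL for 30 min at 37 °C with gentle agitation, then spun at 1000 × g for 5 min; supernatant hemoglobin was read at 540 nm. Deionized water defined 100% and PBS 0% hemolysis. Triplicate, three independent repeats.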

human erythrocytes = assay: Hemolysis assay; format: cell-based; conditions: for Hemolysis (%): 30 min, 37 °C; for Hemolysis, result in words: 10–300 µg/mL
Summary of the method: as §1

[2] = DPPH radical scavenging assay; format: biochemical; conditions: concentration to scavenge 50% of radicals, 15 min, mean ± SD
Summary of the method: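 Test compound solutions (5–400 µg/mL, concentration before mixing) were added to 50 µM ethanolic DPPH and kept 15 min at room temperature in the dark, then read at 517 nm. A blank with solvent in place of compound served as control. IC50 came from linear regression of % scavenging against concentration. Three independent experiments in triplicate, mean ± SD.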

[3] = system: HT-29 (human colorectal adenocarcinoma); assay: SRB cytotoxicity assay, HT-29 cells; format: cell-based; conditions: for IC50: Homo sapiens, HT-29, 72 h, read-out: IC50 HT-29; for Selectivity index (SI) HT-29: IC50 in GES-1 / IC50 in HT-29
Summary of the method: (§2)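 Cells plated at 3 × 10³ per well and left 24 h to attach at 37 °C, 5% CO₂. Test compound at 0–100 µM from ethanol stocks (1% final ethanol) for 72 h. Fixation in TCA (10% final), staining with 0.1% SRB, dye solubilized in 10 mM Tris, A540. Viability relative to 1% ethanol vehicle. IC50 from a four-parameter logistic fit with 95% CI; triplicate, three independent runs, mean ± SD. SI = IC50 in GES-1 divided by IC50 in the cancer line.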

[4] = system: PC-3 (human prostate cancer); assay: SRB cytotoxicity assay, PC-3 cells; format: cell-based; conditions: for IC50: Homo sapiens, PC-3, 72 h, read-out: IC50 PC-3; for Selectivity index (SI) PC-3: IC50 in GES-1 / IC50 in PC-3
Summary of the method: as §2

[5] = system: AGS (human gastric adenocarcinoma); assay: SRB cytotoxicity assay, AGS cells; format: cell-based; conditions: for IC50: Homo sapiens, AGS, 72 h, read-out: IC50 AGS; for Selectivity index (SI) AGS: IC50 in GES-1 / IC50 in AGS
Summary of the method: as §2

[6] = system: mitochondrial membrane permeability of cancer cell line; assay: Mitochondrial membrane permeability by flow cytometry; format: cell-based, human; conditions: 48 h, Rhodamine 123, flow cytometry

Compound	IC50 [1] [µM]	hemolysis at 30 min, 200 µg/mL (Hemolysis assay) [%]	hemolysis at 30 min, 300 µg/mL (Hemolysis assay) [%]	IC50 [3] [µM]	IC50 [4] [µM]	IC50 [5] [µM]	hemolysis at 30 min, 10 µg/mL (Hemolysis assay) [%]	hemolysis at 30 min, 25 µg/mL (Hemolysis assay) [%]	hemolysis at 30 min, 50 µg/mL (Hemolysis assay) [%]	hemolysis at 30 min, 100 µg/mL (Hemolysis assay) [%]	Selectivity index (SI) AGS [5]	also measured
O=C1O[C@H]([C@@H](O)CO)C(O)=C1O [AA, Ascorbic acid, reference compound]	141 ± 3.5											
CC12CCC(CC1=O)C2(C)C (stereo not drawn) [Compound 1, camphor, reference compound]	> 2630	9.67	10.1	> 100	> 100	> 100						Hemolysis (%) (human erythrocytes; 10 µg/mL): 0%; Hemolysis (%) (human erythrocytes; 25 µg/mL): 0.06%; Hemolysis (%) (human erythrocytes; 50 µg/mL): 3.11%; Hemolysis (%) (human erythrocytes; 100 µg/mL): 4.80%; DPPH IC50 [2]: inactive; ABTS IC50 [1]: inactive
CC1(C)C2CC[C@]1(C)C(=O)/C2=C/c1ccco1 [Compound 3, (1S,3E)-3-[(furan-2-yl)methylidene]-1,7,7-trimethylbicyclo[2.2.1]heptan-2-one]	953 ± 1.5	28.2	35.3	> 100	> 100	99.9 ± 0.2	6.75	8.31	17.9	23.6	1.85	Hemolysis, result in words (human erythrocytes): concentration dependent increase in hemolysis; Effect on mitochondrial membrane potential [6]: loss of the mitochondrial membrane potential
CC1(C)C2CC[C@@]1(C)C(=O)/C2=C/c1ccco1 [Compound 4, (1R,3E)-3-[(furan-2-yl)methylidene]-1,7,7-trimethylbicyclo[2.2.1]heptan-2-one]	1004 ± 2	41.5	49.7	> 100	> 100	> 100	15.7	18.2	20.1	31.8		Hemolysis, result in words (human erythrocytes): concentration dependent increase in hemolysis; also recorded: significant hemolysis
O=c1[nH]cc(F)c(=O)[nH]1 [Compound 5-FU, 5-fluorouracil, reference compound]				2.9 ± 0.7	16.4 ± 0.6	56.1 ± 0.5					2.5	Selectivity index (SI) HT-29 [3]: 48.3
CC1(C)C2CC[C@]1(C)C(=O)/C2=C/c1ccoc1 [Compound 7, (1S,3E)-3-[(furan-3-yl)methylidene]-1,7,7-trimethylbicyclo[2.2.1]heptan-2-one]	1046 ± 3.3	3.12	5.97	> 100	> 100	> 100	0	0	0	1.81		
CC1(C)C2CC[C@]1(C)C(=O)/C2=C/c1cc2ccccc2o1 [Compound 9, (1S,3E)-3-[(1-benzofuran-2-yl)methylidene]-1,7,7-trimethylbicyclo[2.2.1]heptan-2-one]	954.7 ± 2.7	12.9	13.4	76.3 ± 0.2	97 ± 0.2	31.8 ± 0.4	2.01	3.31	6.36	8.05	7.0	Selectivity index (SI) HT-29 [3]: 3.0; Selectivity index (SI) PC-3 [4]: 2.3; Effect on mitochondrial membrane potential [6]: loss of the mitochondrial membrane potential
CC1(C)C2CC[C@@]1(C)C(=O)/C2=C/c1cc2ccccc2o1 [Compound 10, (1R,3E)-3-[(1-benzofuran-2-yl)methylidene]-1,7,7-trimethylbicyclo[2.2.1]heptan-2-one]	1146 ± 3.7	6.16	8.05	> 100	> 100	> 100	0	0.38	3.12	5.84		
COc1cccc2c1C(=O)c1c(O)c3c(c(O)c1C2=O)C[C@@](O)(C(C)=O)C[C@@H]3O[C@H]1C[C@H](N)[C@H](O)[C@H](C)O1 [Daunorubicin, reference compound]				15.1 ± 0.5	10.4 ± 0.4	13 ± 0.3					27.1	Selectivity index (SI) HT-29 [3]: 23.3; Selectivity index (SI) PC-3 [4]: 33.9
Triton X-100 [Triton X-100 1%, reference compound]												Hemolysis (%) (human erythrocytes; 10 µg/mL): 100%; Hemolysis (%) (human erythrocytes; 25 µg/mL): 100%; Hemolysis (%) (human erythrocytes; 50 µg/mL): 100%; Hemolysis (%) (human erythrocytes; 100 µg/mL): 100%; Hemolysis (%) (human erythrocytes; 200 µg/mL): 100%; Hemolysis (%) (human erythrocytes; 300 µg/mL): 100%

Continued, in another order:

IC50 [1] [µM]	Compound	hemolysis at 30 min, 200 µg/mL (Hemolysis assay) [%]	hemolysis at 30 min, 300 µg/mL (Hemolysis assay) [%]	IC50 [3] [µM]	IC50 [4] [µM]	IC50 [5] [µM]	hemolysis at 30 min, 10 µg/mL (Hemolysis assay) [%]	hemolysis at 30 min, 25 µg/mL (Hemolysis assay) [%]	hemolysis at 30 min, 50 µg/mL (Hemolysis assay) [%]	hemolysis at 30 min, 100 µg/mL (Hemolysis assay) [%]	Selectivity index (SI) AGS [5]	also measured
1301 ± 2.4	CC1(C)C2CC[C@]1(C)C(=O)/C2=C/c1cccs1 [Compound 5, (1S,3E)-1,7,7-trimethyl-3-[(thiophen-2-yl)methylidene]bicyclo[2.2.1]heptan-2-one]	7.4	13.8	87.5 ± 0.5	63.57 ± 0.6	43.2 ± 0.3	0	0	1.1	3.11	4.2	Selectivity index (SI) HT-29 [3]: 2.1; Selectivity index (SI) PC-3 [4]: 3.0; Effect on mitochondrial membrane potential [6]: loss of the mitochondrial membrane potential
1082 ± 1.7	CC1(C)C2CC[C@@]1(C)C(=O)/C2=C/c1cccs1 [Compound 6, (1R,3E)-1,7,7-trimethyl-3-[(thiophen-2-yl)methylidene]bicyclo[2.2.1]heptan-2-one]	26.7	29	> 100	> 100	> 100	6.36	7.07	16.8	21.6		Hemolysis, result in words (human erythrocytes): concentration dependent increase in hemolysis
1344 ± 3.4	CC1(C)C2CC[C@@]1(C)C(=O)/C2=C/c1ccoc1 [Compound 8, (1R,3E)-3-[(furan-3-yl)methylidene]-1,7,7-trimethylbicyclo[2.2.1]heptan-2-one]	9.74	12.2	> 100	> 100	> 100	0	2.53	6.29	8.5		
1396 ± 3.8	CC1(C)C2CC[C@]1(C)C(=O)/C2=C/c1ccsc1 [Compound 11, (1S,3E)-1,7,7-trimethyl-3-[(thiophen-3-yl)methylidene]bicyclo[2.2.1]heptan-2-one]	11.2	13.2				0	0.77	5.25	7.2		
1025 ± 3.5	CC1(C)C2CC[C@@]1(C)C(=O)/C2=C/c1ccsc1 [Compound 12, (1R,3E)-1,7,7-trimethyl-3-[(thiophen-3-yl)methylidene]bicyclo[2.2.1]heptan-2-one]	10.2	12.5				5.9	6.81	7.92	9.41		Hemolysis, result in words (human erythrocytes): concentration dependent increase in hemolysis

Source: publication PMC12705676 (Scientific Reports, 2025)
